Source: ChEMBL document CHEMBL1166015, “Design, synthesis, and docking of highly hypolipidemic agents: Schizosaccharomyces pombe as a new model for evaluating alpha-asarone-based HMG-CoA reductase inhibitors” (Bioorg Med Chem, 2010)

Assays:
[1] = molecular target: T1, 3-hydroxy-3-methylglutaryl-coenzyme A reductase (Schizosaccharomyces pombe 972h-, UniProt Q10283); test: Inhibition of Schizosaccharomyces pombe HMG-CoA reductase by spectrophotometry
T1 sequence (Q10283 whole entry): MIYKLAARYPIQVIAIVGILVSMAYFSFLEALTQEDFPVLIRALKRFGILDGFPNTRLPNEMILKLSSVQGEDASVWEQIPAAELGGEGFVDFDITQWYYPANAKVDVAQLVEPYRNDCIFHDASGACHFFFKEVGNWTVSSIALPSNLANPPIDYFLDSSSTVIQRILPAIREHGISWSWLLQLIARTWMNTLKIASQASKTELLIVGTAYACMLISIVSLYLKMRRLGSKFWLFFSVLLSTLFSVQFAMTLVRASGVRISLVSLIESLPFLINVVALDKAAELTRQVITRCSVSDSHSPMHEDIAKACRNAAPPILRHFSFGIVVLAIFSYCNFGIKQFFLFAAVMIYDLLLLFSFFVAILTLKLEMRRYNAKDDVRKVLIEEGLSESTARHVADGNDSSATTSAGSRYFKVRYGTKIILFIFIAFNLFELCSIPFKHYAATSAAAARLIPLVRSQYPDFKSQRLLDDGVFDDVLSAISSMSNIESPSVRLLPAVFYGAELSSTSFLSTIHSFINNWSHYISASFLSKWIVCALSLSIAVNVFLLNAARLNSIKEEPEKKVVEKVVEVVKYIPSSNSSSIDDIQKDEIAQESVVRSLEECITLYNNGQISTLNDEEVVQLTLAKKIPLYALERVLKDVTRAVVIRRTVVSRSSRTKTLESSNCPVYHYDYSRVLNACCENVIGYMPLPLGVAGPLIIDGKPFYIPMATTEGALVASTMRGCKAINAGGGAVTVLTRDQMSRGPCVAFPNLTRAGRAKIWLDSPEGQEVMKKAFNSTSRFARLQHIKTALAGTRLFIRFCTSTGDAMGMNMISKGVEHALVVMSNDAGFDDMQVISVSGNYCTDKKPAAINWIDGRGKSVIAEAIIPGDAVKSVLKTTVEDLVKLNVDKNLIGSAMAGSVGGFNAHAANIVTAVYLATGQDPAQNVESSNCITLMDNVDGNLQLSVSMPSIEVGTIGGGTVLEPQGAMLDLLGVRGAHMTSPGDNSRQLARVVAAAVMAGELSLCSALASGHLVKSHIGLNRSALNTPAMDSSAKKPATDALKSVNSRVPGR
In short: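 Membrane HMGR partially purified from S. pombe 972 h (YPD, 28 °C, 48 h) via centrifugation, Triton X-100 solubilization, 65 °C heat step, ammonium sulfate and calcium phosphate gel. Enzyme activated 37 °C 30 min, pre-incubated with compound (DMSO stocks 1–5 mM) 30 min at 37 °C. Assay: 200 µg enzyme, 0.13 mM HMG-CoA, 50 mM Tris-HCl pH 7.5; started with 0.13 mM NADPH; A340 decrease over 2 min; triplicate; IC50 derived.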

Mus musculus [2] = test: Hypolipidemic activity in ICR mouse assessed as decrease in Tyloxapol-induced total cholesterol level at 50 mg/kg, ip administered 1 hr before Tyloxapol challenge and 22, 48 hrs after Tyloxapol challenge measured after 22 hrs relative to control; type: functional; design: scale not given: the % may be the effect or the level left; settings: route oral, in the assay text read “po administered” for “ip administered”
In short: (§1)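 Male ICR mice (24–27 g), groups of six. Hyperlipidemia induced by ip Tyloxapol (Triton WR 1339) 400 mg/kg in water. Drug given at 5 mL/kg 1 h before and 22 and 48 h after injection; vehicle controls. Blood drawn 22 h post-injection by periorbital bleeding. Serum total cholesterol, HDL-C and triglycerides measured on an automatic analyzer; LDL-C by the Friedewald equation. Values are % of the Tyloxapol group, mean ± SE.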

Mus musculus [3] = test: Hypolipidemic activity in high cholesterol diet fed ICR mouse assessed as reduction of HDL cholesterol level at 50 mg/kg/day, po after 12 hrs of last cholesterol challenge relative to control; design: scale not given: the % may be the effect or the level left
Mus musculus [4] = test: Hypolipidemic activity in high cholesterol diet fed ICR mouse assessed as reduction of triglyceride level at 100 mg/kg/day, po after 12 hrs of last cholesterol challenge relative to control; design: scale not given: the % may be the effect or the level left
Mus musculus [5] = test: Hypolipidemic activity in high cholesterol diet fed ICR mouse assessed as reduction of total cholesterol level at 100 mg/kg/day, ip after 12 hrs of last cholesterol challenge relative to control; type: functional; design: scale not given: the % may be the effect or the level left; settings: route intraperitoneal
In short: (§2)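 Male ICR mice (24–27 g), six per group, were fed a high-cholesterol diet ad libitum for 6 days (1.0% cholesterol, 0.5% sodium cholate, 5% butter, 30% sucrose, 10% casein, 53.5% chow). Basal-diet mice served as controls. Dosing was 5 mL/kg and solutions were made fresh. Mice were fasted 12 h before sacrifice and bled periorbitally. Serum TC, HDL-C and TG were read on an analyzer, with LDL-C by Friedewald.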

Mus musculus [6] = test: Hypolipidemic activity in high cholesterol diet fed ICR mouse assessed as reduction of LDL cholesterol level at 50 mg/kg/day, po after 12 hrs of last cholesterol challenge relative to control; design: scale not given: the % may be the effect or the level left
Mus musculus [7] = test: Hypolipidemic activity in high cholesterol diet fed ICR mouse assessed as reduction of HDL cholesterol level at 100 mg/kg/day, po after 12 hrs of last cholesterol challenge relative to control; design: scale not given: the % may be the effect or the level left
Mus musculus [8] = test: Hypolipidemic activity in high cholesterol diet fed ICR mouse assessed as reduction of LDL cholesterol level at 100 mg/kg/day, po after 12 hrs of last cholesterol challenge relative to control; design: scale not given: the % may be the effect or the level left
Mus musculus [9] = test: Hypolipidemic activity in ICR mouse assessed as decrease in Tyloxapol-induced LDL-cholesterol level at 50 mg/kg, ip administered 1 hr before Tyloxapol challenge and 22, 48 hrs after Tyloxapol challenge measured after 22 hrs relative to control; type: functional; design: scale not given: the % may be the effect or the level left; settings: route oral, in the assay text read “po administered” for “ip administered”; in short: as §1
Mus musculus [10] = test: Hypolipidemic activity in ICR mouse assessed as decrease in Tyloxapol-induced total cholesterol level at 100 mg/kg, ip administered 1 hr before Tyloxapol challenge and 22, 48 hrs after Tyloxapol challenge measured after 22 hrs relative to control; type: functional; design: scale not given: the % may be the effect or the level left; settings: route oral, in the assay text read “po administered” for “ip administered”; in short: as §1
Mus musculus [11] = test: Hypolipidemic activity in ICR mouse assessed as decrease in Tyloxapol-induced HDL-cholesterol level at 50 mg/kg, ip administered 1 hr before Tyloxapol challenge and 22, 48 hrs after Tyloxapol challenge measured after 22 hrs relative to control; type: functional; design: scale not given: the % may be the effect or the level left; settings: route oral, in the assay text read “po administered” for “ip administered”; in short: as §1
Mus musculus [12] = test: Hypolipidemic activity in ICR mouse assessed as decrease in Tyloxapol-induced LDL-cholesterol level at 100 mg/kg, ip administered 1 hr before Tyloxapol challenge and 22, 48 hrs after Tyloxapol challenge measured after 22 hrs relative to control; type: functional; design: scale not given: the % may be the effect or the level left; settings: route oral, in the assay text read “po administered” for “ip administered”; in short: as §1
Mus musculus [13] = test: Hypolipidemic activity in ICR mouse assessed as decrease in Tyloxapol-induced HDL-cholesterol level at 100 mg/kg, ip administered 1 hr before Tyloxapol challenge and 22, 48 hrs after Tyloxapol challenge measured after 22 hrs relative to control; type: functional; design: scale not given: the % may be the effect or the level left; settings: route intraperitoneal; in short: as §1
Mus musculus [14] = test: Hypolipidemic activity in high cholesterol diet fed ICR mouse assessed as reduction of triglyceride level at 50 mg/kg/day, po after 12 hrs of last cholesterol challenge relative to control; design: scale not given: the % may be the effect or the level left
Mus musculus [15] = test: Hypolipidemic activity in ICR mouse assessed as decrease in Tyloxapol-induced triglyceride level at 50 mg/kg, ip administered 1 hr before Tyloxapol challenge and 22, 48 hrs after Tyloxapol challenge measured after 22 hrs relative to control; type: functional; design: scale not given: the % may be the effect or the level left; settings: route intraperitoneal; in short: as §1
Mus musculus [16] = test: Hypolipidemic activity in high cholesterol diet fed ICR mouse assessed as reduction of total cholesterol level at 50 mg/kg, ip after 12 hrs of last cholesterol challenge relative to control; type: functional; design: scale not given: the % may be the effect or the level left; settings: route intraperitoneal; in short: as §2
Mus musculus [17] = test: Hypolipidemic activity in ICR mouse assessed as decrease in Tyloxapol-induced triglyceride level at 100 mg/kg, ip administered 1 hr before Tyloxapol challenge and 22, 48 hrs after Tyloxapol challenge measured after 22 hrs relative to control; type: functional; design: scale not given: the % may be the effect or the level left; settings: route intraperitoneal; in short: as §1

`CCOC(=O)COc1cccc(C)c1` was tested, and the IC50 ([1]; read-out: IC50) was 182 µM.
`CCc1ccccc1OCC(=O)OC` was tested, and the IC50 ([1]; read-out: IC50) was 506 µM.
For `CCOC(=O)COc1cccc(C(C)=O)c1`, the IC50 [1] was “Not Active”.
For `C=CCc1ccc(OCCNC(=O)c2cccc(Cl)c2)c(OC)c1`, the IC50 ([1]; read-out: IC50) was 239 µM.
In the case of `CCc1ccc(OCC(=O)OC)cc1`, the IC50 ([1]; read-out: IC50) is reported as 1320 µM.
`CCCCc1cc(OC)c(OC)cc1OC` was tested, and the IC50 ([1]; read-out: IC50) was 219 µM.
For `COC(=O)COc1ccccc1C`, the IC50 ([1]; read-out: IC50) was 91.3 µM.
`C/C=C/c1ccc(OCCNC(=O)c2ccc(Cl)cc2)c(OC)c1` gave an IC50 ([1]; read-out: IC50) of 129 µM.
`CCCc1cc(OC)c(OCC(=O)OC)cc1O` showed an Activity (Mus musculus [2]) of -68.32%, an Activity (Mus musculus [3]) of -18.89% and an Activity (Mus musculus [4]) of -55.91%. The Activity (Mus musculus [5]) was -74.14%, the Activity (Mus musculus [6]) was -28.88% and the Activity (Mus musculus [7]) was -13.45%. The Activity (Mus musculus [8]) was -41.81%, the Activity (Mus musculus [9]) was -28.94% and the Activity (Mus musculus [10]) was -68.42%. It also gave an Activity (Mus musculus [11]) of -29.15%, an Activity (Mus musculus [12]) of -23.15% and an Activity (Mus musculus [13]) of -25.03%. The Activity (Mus musculus [14]) was -68.42%, the Activity (Mus musculus [15]) was -38.63% and the Activity (Mus musculus [16]) was -53.34%. The IC50 ([1]; read-out: IC50) was 66.5 µM and the Activity (Mus musculus [17]) was -47.07%.
`C/C=C/c1cc(OC)c(OC)cc1Cl` was tested, and the IC50 ([1]; read-out: IC50) was 71.4 µM.
`C/C=C/c1cc(OC)c(OC)cc1N` was tested, and the IC50 ([1]; read-out: IC50) was 167 µM.
For `CCC(O)c1cc(OC)c(OC)cc1N` (centres undefined), the IC50 ([1]; read-out: IC50) was 153 µM.
Work on `CCc1ccc(OCC(=O)OC)c([N+](=O)[O-])c1` yielded an IC50 ([1]; read-out: IC50) of 197 µM.
